The list is not random: actives were taken first. Their share in the collection is about 2.1%.
CRFR2-BP antag: CRF-BP/CRF-R2 complex antagonism. HEK293 CRF-R2/CRF-BP, CRF-induced calcium fluorescence. inhibition, % at 11.8 µM. hit rate 0.59% among 350,000. AID 588475;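 active = inhibition of the ligand-induced calcium signal above about 50% at the single tested concentration, limit read from the data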
IMP-1 inh-1: inhibitors of Pseudomonas aeruginosa IMP-1 metallo-beta-lactamase | hit rate 0.45% among 290,000 | inhibition, % at 5.6 µM | purified IMP-1, nitrocefin hydrolysis, epi-absorbance fluorescence;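 active = inhibition above the mean plus 3 SD of all compounds in the same screening run, cut at about 4.5% in these data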;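 note: 0% = IMP-1 with DMSO and 100% = DMSO wells lacking enzyme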
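System: Purified IMP-1 | Read-out basis: Percent enzyme inhibition | Controls: IMP-1 with DMSO as 0%, enzyme-free DMSO as 100% | Replicates: One well per compound | Doses: 5.6 µM nominal single concentration | Detection: Epi-absorbance fluorescence, 480 nm excitation, 530 nm emission | Incubation: 25 °C, 15 min preincubation, 25 min reaction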
CRFR2-BP ag: CRF-BP/CRF-R2 complex agonism; HEK293 CRF-R2/CRF-BP, calcium dye fluorescence (FLIPR); percent of saturating CRF peptide response; activation, % at 13.2 µM; hit rate 0.46% among 350,000;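 active = activation of at least 50%, plus an integration ratio under a set limit after plate pattern correction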;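 note: plate controls were neutral control wells without compound for no effect and CRF at EC100 for full effect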
zfTRPN1 agonist: activates the zebrafish TRPN1 channel; HEK293 zebrafish TRPN1-YFP, Fluo-8 calcium fluorescence; 100% = response to 87 µM carbachol; activation, % at 3 µM; hit rate 0.18% among 220,000;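 active = activation above its plate's cutoff, the mean activation of test wells on that plate plus 3 SD, cut at about 19% in these data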;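 note: 0% = DMSO alone and 100% = 87 µM carbachol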
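Material: zebrafish TRPN1-YFP in HEK293 cells; Doses: single test compound dose, 3 µM nominal, 0.3% DMSO; Timing: dye loading 1 h at 37 °C, then 30 min room temperature; Technique: intracellular calcium fluorescence with Fluo-8; Benchmarks: high carbachol 87 µM, low DMSO alone.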
TRPML3 agonist: human mucolipin-3 channel agonism; Q8TDD5; HEK293 TRPML3-YFP, Fluo-8 calcium fluorescence; 100% = the carbachol control signal; activation, % at 3 µM; hit rate 0.29% among 220,000; AID 1448;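 active = activation above its plate's cutoff, the mean activation of the plate's test wells plus 3 SD, cut at about 12% in these data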;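 note: 0% = DMSO only wells and 100% = carbachol wells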
Target sequence (Q8TDD5 whole entry, looked up): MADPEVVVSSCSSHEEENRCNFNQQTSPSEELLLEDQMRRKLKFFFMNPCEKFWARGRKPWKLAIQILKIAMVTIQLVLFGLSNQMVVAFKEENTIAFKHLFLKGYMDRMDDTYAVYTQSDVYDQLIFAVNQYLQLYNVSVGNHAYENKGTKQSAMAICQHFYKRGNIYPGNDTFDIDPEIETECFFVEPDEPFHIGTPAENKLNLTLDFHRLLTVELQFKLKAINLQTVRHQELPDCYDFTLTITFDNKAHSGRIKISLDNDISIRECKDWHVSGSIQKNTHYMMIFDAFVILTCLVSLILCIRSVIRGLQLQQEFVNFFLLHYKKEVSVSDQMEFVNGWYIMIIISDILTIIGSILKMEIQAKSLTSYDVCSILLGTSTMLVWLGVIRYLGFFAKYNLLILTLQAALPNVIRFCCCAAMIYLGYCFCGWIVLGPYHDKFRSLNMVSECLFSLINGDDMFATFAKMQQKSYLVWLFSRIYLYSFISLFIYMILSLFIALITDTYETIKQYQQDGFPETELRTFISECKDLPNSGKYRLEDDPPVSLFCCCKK
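system = HEK293 cells stably carrying human TRPML3-YFP | doses = one concentration, 3 µM nominal, 0.3% DMSO | timing = dye loading 1 h 37 °C then 30 min ambient, 125 s read | detection = Fluo-8 calcium dye fluorescence, ex 470-495, em 515-575 nm | benchmarks = high control carbachol 87 µM, low control DMSO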
VIM-2 inhibitor: inhibitors of Pseudomonas aeruginosa VIM-2 metallo-beta-lactamase | purified VIM-2, nitrocefin hydrolysis, epi-absorbance fluorescence | inhibition, % at 5.6 µM | hit rate 0.89% among 290,000;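 active = inhibition above the mean of all tested compounds plus 3 SD, cutoff set per screening run, cut at about 7.5% in these data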;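 note: red hydrolysis product quenches plate fluorescence so inhibitors raise well fluorescence; 0% = enzyme with DMSO and 100% = DMSO without enzyme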
IMP-1 inh-2: IMP-1 inhibition, counter-screen for VIM-2 inhibitors. 1,300 tested, under 10 active. purified IMP-1, nitrocefin hydrolysis, epi-absorbance fluorescence. AID 1856. inhibition, % at 5.6 µM. shares compounds with VIM-2 inhibitor; call rule not given here;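 note: 0% = enzyme with vehicle and 100% = vehicle without enzyme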
VIM-2 FRET ctr: inhibits VIM-2 in FRET assay to exclude epi-absorbance artifacts. purified VIM-2, CCF2 FRET substrate hydrolysis. inhibition, % at 5.6 µM. AID 1857. hit rate 23% among 1,300. shares compounds with VIM-2 inhibitor;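 active = inhibition above the mean of all tested compounds plus 3 SD, cut at about 19% in these data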;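 note: 0% = VIM-2 plus DMSO and 100% = no enzyme wells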
TEM-1 counter: selectivity counter-screen for VIM-2 inhibitors: E. coli TEM-1 inhibitors; inhibition, % at 5.6 µM; Purified TEM-1, nitrocefin hydrolysis, epi-absorbance fluorescence; hit rate 3% among 1,300; shares compounds with VIM-2 inhibitor; AID 1866;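 active = inhibition above that campaign's mean inhibition plus 3 SD, cut at about 0.46% in these data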;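 note: 0% = TEM-1 with DMSO and 100% = TEM-1 with 100 µM potassium clavulanate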
VIM-2 confirm 2: confirmation of P. aeruginosa VIM-2 metallo-beta-lactamase inhibitors. purified VIM-2, nitrocefin hydrolysis, epi-absorbance. inhibition, % at 5.6 µM. AID 2187. hit rate 96% among 1,300. shares compounds with VIM-2 inhibitor;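 active = inhibition of the VIM-2 beta-lactamase enzyme above about 11% from the earlier first-round screen, limit read from the data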;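 note: 0% = VIM-2 with DMSO and 100% = buffer wells without enzyme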
Numbers without * were called inactive; x = no result given.

SMILES | CRFR2-BP antag | IMP-1 inh-1 | CRFR2-BP ag | zfTRPN1 agonist | TRPML3 agonist | VIM-2 inhibitor | IMP-1 inh-2 | VIM-2 FRET ctr | TEM-1 counter | VIM-2 confirm 2
COc1ccc(C(=O)NC(C)c2ccc(-n3ccnc3)cc2)c(OC)c1OC (stereo not drawn) | 2 | -2 | 1 | x | x | 30* | -4 | -6 | -7 | 40*
O=C1NCCN(C(=O)CCc2nnc(-c3ccsc3)o2)C1c1ccc(F)cc1 (stereo not drawn) | 0 | -2 | 0 | 1 | 1 | -1 | x | x | x | x
O=C(CSc1nnc(NC(=O)c2ccccc2[N+](=O)[O-])s1)NC1CCCC1 | 8 | -2 | -4 | x | x | 15* | -3 | 32* | -7 | 19*
CCOC(=O)c1sc2nc(C)nc(NC3CCC(O)CC3)c2c1C (stereo not drawn) | -1 | -1 | 0 | x | x | 23* | -3 | -2 | -5 | 32*
Cc1ccc(-c2c(C(=O)O)c(C(=O)O)c3n2CSC3)cc1 | 12 | 3 | 0 | x | x | 34* | 2 | 52* | -6 | 37*
O=C(NCC(=O)N1CCN(S(=O)(=O)c2cccs2)CC1)c1ccc(Cl)cc1 | -10 | 1 | -1 | 1 | -1 | 0 | x | x | x | x
O=C(NCCCCc1ccccc1)c1ccc(F)cc1 | -1 | x | -2 | x | x | x | x | x | x | x
COc1ccccc1S(=O)(=O)CC(O)COc1ccc(C#N)cc1 (stereo not drawn) | 4 | -5 | 1 | 2 | 1 | -6 | x | x | x | x
COc1ccccc1Nc1nnc(SCc2cc(=O)n3ccsc3n2)s1 | -3 | 1 | -5 | 0 | 0 | 13* | 1 | 14 | 3.0* | 12*
Cc1cc([N+](=O)[O-])c(C)cc1-c1ccc(/C=N/NC(=O)Cn2nnnc2N)o1 | 22 | -4 | 0 | -1 | 0 | 33* | -3 | -11 | -3 | 42*
COc1cccc(NC(=O)CN(C)C(=O)c2ccccn2)c1 | -7 | x | 0 | x | x | x | x | x | x | x
CCc1cc(=O)oc2c3c(cc(OCC(=O)Nc4cccnc4)c12)OC(C)(C)CC3 | 7 | -4 | 0 | x | x | 67* | -2 | -7 | -7 | 78*
Cn1c(N)c(C(=O)COC(=O)c2cc(-c3ccco3)nc3ccccc23)c(=O)n(C)c1=O | -2 | 4 | 3 | 2 | 1 | 14* | -2 | -20 | -5 | 37*
CSCC[C@H](NC(=O)c1ccc(Cl)c([N+](=O)[O-])c1)c1nc2ccccc2[nH]1 | 18 | -1 | -3 | 6 | 2 | -3 | x | x | x | x
C=C(C)CSc1cc(C)c(C#N)c2nc3ccccc3n12 | 1 | 2 | 5 | 0 | 0 | 17* | -3 | 4 | -9 | 21*
O=C(NCc1ccco1)c1cc2nc(C3CC3)cc(C(F)(F)F)n2n1 | -3 | -1 | 0 | 0 | 0 | 1 | x | x | x | x
Cc1c(C)c2c(OCC(=O)NCc3ccncc3)cc3c(c2oc1=O)CCC(C)(C)O3 | 14 | -2 | -1 | x | x | 31* | -2 | -5 | -6 | 41*
COc1ccc(-c2nnc(-c3cc4ccccc4oc3=O)o2)cc1 | 26 | -1 | -1 | 0 | 1 | -2 | x | x | x | x
CC(C)NC(=O)Nc1ccc2c(c1)C(=O)N([C@H](C)CO)C[C@H](C)[C@@H](CN(C)S(=O)(=O)c1ccc(F)cc1)O2 | 5 | x | -1 | x | x | x | x | x | x | x
CCCCNC(=O)CSc1nnc(Cc2ccccc2)n1CC1CCCO1 (stereo not drawn) | -1 | -3 | 0 | -3 | 0 | -1 | x | x | x | x
CSc1nn2c(C(F)(F)F)cc(C(F)(F)F)nc2c1C(=O)O | 7 | 1 | 0 | -2 | 0 | 2 | x | x | x | x
Cc1cc(=O)oc2cc(OCC(=O)NCc3ccncc3)ccc12 | 6 | -3 | 0 | -2 | 0 | 2 | x | x | x | x

Screens deposited in PubChem by several laboratories.
